Screening data: PubChem, several laboratories
Sampled rows, rich in hits. Any-hit rate of the full collection: about 9.6%.
BaF3 tox: reduces parental Ba/F3 cell viability, JAK2V617F counter-screen; CellTiter-Glo ATP luminescence; inhibition, % at 5.6 µM; 220,000 tested, 1.1% active; AID 1486;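 active = inhibition above a per-campaign cutoff, the mean inhibition of all tested compounds plus 3 SD, cut at about 27% in these data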;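 also: 0% = DMSO wells and 100% = JAK Inhibitor I control wells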
Lmaj promast: reduces viability of Leishmania major promastigotes | inhibition, % at 10 µM | AID 1063 | 200,000 tested, 9% active | resazurin fluorescence viability; in the data active = inhibition above about 50%;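 also: promastigotes grown with compound for 44 hours at 28 °C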
Ba/F3 V617F tox: reduce viability of Ba/F3 cells dependent on JAK2V617F. AID 1446. 220,000 tested, 1.1% active. inhibition, % at 5.6 µM. Ba/F3 EpoR-JAK2V617F viability, ATP luminescence;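 active = inhibition above the campaign mean plus 3 SD over all tested compounds, cut at about 24% in these data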;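 also: cytokine-independent growth of Ba/F3 cells driven by EpoR plus mutant JAK2; 0% = DMSO-treated cells and 100% = JAK inhibitor I control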
b-catenin transl: alters nuclear translocation of beta-catenin in HeLa cells | immunofluorescence imaging | nuclear translocation activity, % at 5 µM | 190,000 tested, 0.3% active | AID 1665;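 active = nuclear translocation activity above 50% at 5 µM, with a well cell count of 50 or more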;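 also: per-cell ratio of nuclear to cytoplasmic median beta-catenin stain intensity; plate controls were DMSO negative control for no effect and GSK-3 inhibitor IX positive control for full effect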
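Technique: fluorescence imaging of beta-catenin antibody stain plus DAPI / Material: human HeLa cell line / Incubation: compound treatment 24 h, 37°C, 5% CO2 / Read-out basis: % activation of per-cell nuclear versus cytoplasmic median beta-catenin signal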
APP transl inh: APP translation inhibition. SH-SY5Y APP 5'UTR-luciferase reporter, luminescence. inhibition, % at 2 µM. 190,000 tested, 0.82% active;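 active = inhibition above a set limit, derived from the sample mean plus 3 SD, cut at about 45% in these data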
MT stabilize HCS: microtubule stabilizers in HeLa cells. HeLa tubulin immunostaining HCS, 24 h; share of cells brighter than vehicle mean+2SD. % tubulin-high responders, % at 10 µM. 200,000 tested, 0.83% active. AID 2205;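 active = plate Z-score above 3 for both tubulin-high and condensed-nucleus cell shares, with cell loss under 80%, at 10 µM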;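 also: anti alpha tubulin signal scored within the nucleus-defined area of each cell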
Numbers without * were called inactive; / = no result shown.

SMILES	BaF3 tox	Lmaj promast	Ba/F3 V617F tox	b-catenin transl	APP transl inh	MT stabilize HCS
COc1cccc(N(C(=O)CS(=O)CC(=O)Nc2ccc(F)cc2)C(C(=O)NC2CCCCC2)c2cccs2)c1 (stereo not drawn)	9.2	24.5	0.5	-1.8	5.1	1.8
COc1ccc(OC)c(NC(=O)C2CCC(CNc3c(N4CCOCC4)c(=O)c3=O)CC2)c1 (stereo not drawn)	-0.6	/	-2.3	-1.0	/	/
C=CCNc1oc(-c2cccs2)nc1S(=O)(=O)c1ccccc1	4.3	95.9*	-1.2	-4.9	2.9	5.0
Cc1nn(C)c(C)c1/C=C/C(=O)c1ccc(Cl)cc1Cl	12.9	31.9	10.9	-0.1	3.6	3.5
CC1=NN(c2nc(-c3ccc(C)cc3)cs2)C(=O)C1N=Nc1cccc(O)c1 (stereo not drawn)	7.6	38.6	2.7	11.4	5.4	2.9
CN(C)/C=C1\C(=O)NN=C1C(F)(F)F	1.8	-9.9	-1.5	-1.4	-3.1	2.2
COc1cccc(CNC(=O)CN(c2cc(C)cc(C)c2)S(=O)(=O)c2c(C)noc2C)c1	6.0	65.2*	1.4	0.7	-1.3	2.7
CC12CN(NC(=O)c3ccccc3F)C3(C#N)CC1CCC23C (stereo not drawn)	90.0*	-1.7	4.6	-4.5	-6.7	1.6
O=C(Nc1ncccn1)c1ccc([N+](=O)[O-])o1	4.0	-1.6	-0.7	-1.8	-8.6	1.9
COC(=O)/C=C/c1ccc2c(c1)OCO2	9.0	-5.0	1.6	1.6	10.7	2.1
O=c1[nH]c(=O)c2ncc(-c3ccc(Cl)cc3)nc2[nH]1	0.7	80.0*	-3.6	-2.7	-15.6	2.6
CCOC(=O)C1CCCN(Cc2nc(N)nc(Nc3ccc(Cl)cc3)n2)C1 (stereo not drawn)	1.6	71.2*	0.6	-1.4	-0.9	1.5
O=C1CC(N2CCN(Cc3ccc4c(c3)OCO4)CC2)C(=O)N1c1cccc(Cl)c1 (stereo not drawn)	3.4	1.2	0.6	-2.2	15.6	1.3
OCc1ccc(O)c2ncccc12	31.9*	100.3*	66.6*	-1.1	36.2	2.1
Cc1ccc(OCCCn2ccnc2)cc1C	1.8	99.6*	-2.5	-3.9	13.6	2.4
O=C(/C=C/c1ccc(S(=O)(=O)NCc2ccco2)cc1)NCc1cccc(Cl)c1	3.4	93.5*	-4.4	-2.9	-24.9	3.6
CCc1cccc2c(C(=O)COC(=O)/C=C/c3ccc(O)c(OC)c3)c[nH]c12	5.1	98.9*	-0.5	-0.5	22.9	5.8
CN1CCN(S(=O)(=O)c2ccc(NC(=O)Nc3cccc(Cl)c3)cc2)CC1	0.3	98.1*	-0.7	-0.8	-1.8	2.9
O=C1C(C2=C(O)c3ccccc3C2=O)=Nc2ccccc21	4.4	99.6*	-0.9	0.0	-31.0	3.7
CCn1c(=NC(=O)c2ccc(S(=O)(=O)N(C)C)cc2)sc2cccc(OC)c21	6.0	70.5*	0.2	-0.8	-24.8	6.9
CSCCC(NC(=O)c1ccccc1)C(=O)Nc1ccc(NC(C)=O)cc1 (stereo not drawn)	11.4	55.0*	2.8	-0.4	-4.5	1.4
COc1cccc(N2C(=O)C(Cc3c[nH]c4ccccc34)NC2=S)c1 (stereo not drawn)	3.2	-3.1	-4.6	-1.0	-11.6	2.2
COC(=O)N/N=C/c1ccccc1OCc1ccccc1	1.5	11.7	-3.3	1.7	-11.8	1.8
O=C(Nc1ccc(N2CCOCC2)cc1)c1cccc(S(=O)(=O)N2CCCCC2)c1	3.8	97.9*	-0.1	0.8	2.0	3.3
O=C(Nc1nc(-c2ccccn2)cs1)c1cc2ccccc2o1	6.8	100.1*	2.8	-2.3	-20.3	2.9
SMILES	BaF3 tox	Lmaj promast	Ba/F3 V617F tox	b-catenin transl	APP transl inh	MT stabilize HCS
Nc1nc2ccccc2n1CCOc1ccccc1Cl	3.2	99.8*	2.0	-1.7	-2.1	4.4
CCOC(=O)C1(Cc2ccccc2C(F)(F)F)CCN(C2CCCC2)CC1	3.6	79.8*	-1.5	-0.7	-9.5	3.0
CC(NC(=O)COC(=O)[C@@H]1CCCN1S(=O)(=O)c1ccccc1F)C12CC3CC(CC(C3)C1)C2 (stereo partly drawn)	4.2	95.6*	1.7	-1.2	-9.0	1.3
CCn1ncc(CN2CCCC(C(=O)c3cccc(OC(C)C)c3)C2)c1C (stereo not drawn)	7.4	80.0*	-0.4	-1.5	3.0	4.2
O=C(CSCc1ccccc1)N/N=C/c1ccc(OCC(=O)N2CCCCC2)cc1	9.5	56.7*	0.9	-0.5	1.0	2.8
COc1cc(NC(=O)c2ccco2)c(C(=O)OCC(=O)c2c[nH]c3ccccc23)cc1OC	3.7	55.4*	0.5	/	0.2	1.7
Cc1nc2c3cc(Cl)ccc3n(CCN3CCCCC3)c2s1	35.6*	36.0	15.8	96.7*	11.7	24.5*
COc1ccc(-c2[nH]ncc2CN2CCCC(C(=O)c3cccc(OC)c3)C2)cc1 (stereo not drawn)	2.3	2.3	-4.9	-0.9	6.6	2.6
COCCNCC(=O)Nc1ccc(C)c(S(=O)(=O)N2CCCCC2)c1	3.0	-2.8	0.8	-3.2	-12.5	1.4
CCCC1(C(=O)OCC)NC(c2ccco2)C2C(=O)N(C)C(=O)C21 (stereo not drawn)	-0.3	-3.7	-6.1	-1.0	0.3	3.9
O=C(NC(=S)N1CCCc2ccccc21)c1ccc(Cl)cc1	2.8	64.2*	2.2	2.5	-47.9	3.9
COc1ccc(C(=O)NC(=S)Nc2ccc(N3CCOCC3)c(Cl)c2)cc1[N+](=O)[O-]	4.1	100.0*	-3.0	/	-0.7	2.3
CSCC[C@H](NC(=O)C(C)(C)Oc1ccc(Cl)cc1)c1nc2ccccc2[nH]1	5.4	9.7	-1.2	2.6	1.2	4.8
CCOc1cc(CNCC2CCCN2CC)cc(Cl)c1OC (stereo not drawn)	8.4	2.4	-0.3	0.0	21.6	1.9
Cc1n[nH]c(C)c1S(=O)(=O)N1CCCC(C(=O)N2CCN(c3ccc(Cl)cc3)CC2)C1 (stereo not drawn)	6.5	51.7*	-0.1	7.9	6.8	2.2
CCOC(=O)C(Sc1ncnc2c1sc1nc(N3CCOCC3)c3c(c12)CCCC3)c1ccccc1 (stereo not drawn)	8.8	4.0	4.2	0.5	18.7	1.3
COc1cccc(C(=O)Oc2c(Br)cc(Br)cc2/C=N/NC(=O)c2cc(C)[nH]n2)c1	7.8	78.1*	5.2	4.2	45.3*	2.5
O=C(/C=C/c1ccco1)N1CCN(c2ncccn2)CC1	5.1	-11.0	1.1	/	-24.3	9.8*
Cc1ccc(Nc2nc(N)nc(-c3oc4ccccc4c3C)n2)cc1	75.9*	19.1	75.7*	49.2	92.0*	6.8
Oc1ccc(Nc2nc(Cl)nc(NCc3ccco3)n2)cc1	0.6	6.1	-0.7	-1.1	-10.4	4.3
Cn1c(=O)n(C)c2cc([N+](=O)[O-])c(N3CCN(S(C)(=O)=O)CC3)cc21	4.8	38.5	-0.6	1.6	12.8	1.5
Cc1cc(C)c2c(c1)-c1c(ssc1=S)C(C)(C)N2C(=O)CN1C(=O)c2ccccc2C1=O	5.7	97.0*	-1.9	-0.5	6.3	2.1
OC[C@H](O)[C@H](O)[C@@H](O)[C@@H](O)[C@@H]1SC(c2ccccc2)=NN1c1ccccc1	-3.7	/	-2.7	0.2	/	/
O=S(=O)(NCc1ccccn1)c1cc(OCC(F)(F)F)ccc1OCC(F)(F)F	1.0	/	-3.1	-0.2	/	/
O=C(CNC(=O)c1cccc(Cl)c1)N/N=C/C=C/c1ccccc1	3.4	-5.4	-2.9	-1.8	-8.9	3.0
